Test results as given in PubChem BioAssay.
Active and inactive are the calls of the source.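 How the source made its calls, unless noted: active means viability at or under a set limit in both replicates, limit being median viability minus 3 SD (cut at about 48% in these data, passing the limit was not always enough); inconclusive means at or under the limit in just one replicate; inactive means at or above the limit in both replicates.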

Experiments:
[1] = reducers of endogenous Her2 protein level, primary screen, SKBR3 breast tumor cells, AlphaScreen, ATP viability (AID 461;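 active means Her2 level under about 52% in both replicate screens, with viability over 70% of control, limit read from the data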;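 on Her2 level: lower value means less Her2 protein in the cells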;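 on viability: percent of carrier control wells set as 100% viability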); conditions: 18-24 h, measured here: SKBR3 viability, ATP luminescence, at 10 µM
[2] = molecular target: Receptor tyrosine-protein kinase erbB-2 (Homo sapiens) (UniProt P04626); test: as above; conditions: 18-24 h, at 10 µM, stronger effect = lower value
[3] = SK-BR-3 cell growth inhibitors, pilot screen, 24 h, human (AID 572;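 active means viability at or below 10% of carrier control in both of two separate runs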;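 further: compound exposure lasted between 18 and 24 h rather than exactly 24 h; 100% = carrier-treated control wells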); conditions: SK-BR-3 viability, CellTiter-Glo luminescence, at 10 µM, stronger effect = lower value
[4] = HUVEC growth inhibition – cell-based, human, primary screen (AID 575;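 active means viability at or below 30% in both replicate assays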;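 further: 100% = median of untreated cell wells with 0.1% DMSO on each plate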); conditions: HUVEC proliferation, CellTiter-Glo luminescence, 72 h; at 10 µM; stronger effect = lower value
How it was run: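 Material: primary human umbilical vein endothelial cells / Schedule: 72 h exposure, 37 °C, 5% CO2, 30 min RT equilibration / Signal: ATP-based CellTiter-Glo luminescent read / Read-out basis: percent of median DMSO-control luminescence / Control set: 32 DMSO-only cell-control wells (high), 32 MePR drug-control wells (low) per plate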

[5] = growth inhibitors of H69AR lung tumor, primary screen, human, duplicate replicates (AID 580); conditions: H69AR lung tumor cells viability, ATP luminescence, 72 h; at 10 µM; stronger effect = lower value;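 further: 100% = mean luminescence of untreated wells and 0% = no signal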
[6] = reversal of MRP1-mediated doxorubicin resistance, pilot screen, H69AR cells, doxorubicin co-treatment (AID 601;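 active means viability loss from added drug above about 55%, and viability with drug at most 40%, in both replicates, limit read from the data, passing the limit was not always enough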); conditions: CellTiter-Glo, 72 h, at 10 µM; for differential viability (reversal): stronger effect = higher value
[7] = 384-well plate pilot, post-Golgi transport modulator project, inhibition of yeast transport mutant growth (AID 636; in the data active means inhibition above about 31%); conditions: absorbance 615 nm, about 18 h, stronger effect = higher value
[8] = growth suppression of yeast trafficking mutant, preliminary HTS, modulators of trafficking downstream of Golgi apparatus project, 1536-format plate, OD 615 nm (AID 637; in the data active means inhibition above about 30%); conditions: yeast transport mutant growth, absorbance 615 nm, 18 h; stronger effect = higher value
[9] = H69AR cells + 2 uM doxorubicin, measured here: viability with 2 uM doxorubicin, stronger effect = lower value
[10] = H69AR cells, compound alone cytotoxicity

Chain of Receptor tyrosine-protein kinase erbB-2 (Homo sapiens) (P04626 whole entry, looked up): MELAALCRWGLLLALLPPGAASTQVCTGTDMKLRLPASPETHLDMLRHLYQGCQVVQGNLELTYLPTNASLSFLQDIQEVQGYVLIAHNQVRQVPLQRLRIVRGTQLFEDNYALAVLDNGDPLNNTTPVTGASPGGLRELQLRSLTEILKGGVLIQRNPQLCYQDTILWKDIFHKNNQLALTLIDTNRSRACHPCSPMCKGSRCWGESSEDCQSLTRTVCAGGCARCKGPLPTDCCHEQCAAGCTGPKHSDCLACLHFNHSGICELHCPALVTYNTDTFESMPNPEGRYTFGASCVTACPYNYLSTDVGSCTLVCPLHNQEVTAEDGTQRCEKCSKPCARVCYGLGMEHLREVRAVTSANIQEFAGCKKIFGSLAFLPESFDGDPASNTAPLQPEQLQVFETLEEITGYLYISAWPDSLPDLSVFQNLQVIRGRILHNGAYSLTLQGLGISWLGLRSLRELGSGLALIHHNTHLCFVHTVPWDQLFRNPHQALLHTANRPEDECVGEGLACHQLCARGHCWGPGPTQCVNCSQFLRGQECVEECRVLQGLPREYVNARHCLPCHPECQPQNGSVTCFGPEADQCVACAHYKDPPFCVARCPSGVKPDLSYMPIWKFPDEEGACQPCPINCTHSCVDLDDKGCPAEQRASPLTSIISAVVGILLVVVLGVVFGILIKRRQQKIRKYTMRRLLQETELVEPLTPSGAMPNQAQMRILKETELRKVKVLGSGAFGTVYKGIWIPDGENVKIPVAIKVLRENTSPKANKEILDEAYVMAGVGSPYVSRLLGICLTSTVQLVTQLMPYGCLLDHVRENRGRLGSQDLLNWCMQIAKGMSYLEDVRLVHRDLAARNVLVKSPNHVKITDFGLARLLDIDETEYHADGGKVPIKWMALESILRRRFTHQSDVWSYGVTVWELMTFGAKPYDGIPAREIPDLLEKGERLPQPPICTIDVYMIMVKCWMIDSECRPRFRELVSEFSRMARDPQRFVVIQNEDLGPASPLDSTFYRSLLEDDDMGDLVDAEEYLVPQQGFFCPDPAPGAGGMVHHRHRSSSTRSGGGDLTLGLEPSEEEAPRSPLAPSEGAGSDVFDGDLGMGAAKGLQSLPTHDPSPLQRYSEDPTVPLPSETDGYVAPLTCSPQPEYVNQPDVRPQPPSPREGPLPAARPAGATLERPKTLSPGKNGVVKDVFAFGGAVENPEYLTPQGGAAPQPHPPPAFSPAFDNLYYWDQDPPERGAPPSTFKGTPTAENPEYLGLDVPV

Row | SMILES | viability [1] [%] | Her2 level [2] | viability [3] | viability [4] | viability [5] | differential viability (reversal) ([6]; H69AR cells + 2 uM doxorubicin) | viability [6, 9] [%] | viability [6, 10] [%] | inhibition [7] | inhibition [8]
1 | O=c1oc2ccccc2c2nccnc12 | 93.5 | 115% (inactive) | 93.5% (inactive) | 103% (inactive) | 96.5% (inactive) | 5.08% (inactive) | 91.4 | 96.5 | -0.13% (inactive) | -9.5% (inactive)
2 | COc1cccc(NC(=O)N2CCN(C(=O)C(Cc3ccc(OC)c(OC)c3)NC(C)=O)CC2)c1 (stereo not given) | 97 | 124% (inactive) | 97% (inactive) | 91.1% (inactive) | 90.7% (inactive) | 2.21% (inactive) | 88.5 | 90.7 | -4.62% (inactive) | -7.5% (inactive)
3 | CCc1nnc(NC(=O)c2ccc(S(=O)(=O)NCC(C)C)cc2)s1 | 92.5 | 89% (inactive) | 92.5% (inactive) | 100% (inactive) | 98.3% (inactive) | 1.11% (inactive) | 97.2 | 98.3 | -5.95% (inactive) | 0.16% (inactive)
4 | O=C(Nc1ccccc1)N(CCN1CCOCC1)Cc1ccccc1F | 106 | 103% (inactive) | 106% (inactive) | 92.2% (inactive) | 92.3% (inactive) | -16% (inactive) | 108 | 92.3 | 2.11% (inactive) | 1.64% (inactive)
5 | CC(NCc1ccco1)C(=O)N1CCc2ccccc2C1 (stereo not given) | 108 | 108% (inactive) | 108% (inactive) | 109% (inactive) | 92.9% (inactive) | 5.48% (inactive) | 87.4 | 92.9 | 1.92% (inactive) | -2.06% (inactive)
6 | CSc1nc(NC(C)(C)C)nc(Oc2ccc(=O)[nH]n2)n1 | 101 | 93.5% (inactive) | 101% (inactive) | 107% (inactive) | 92.1% (inactive) | 0.405% (inactive) | 91.7 | 92.1 | -3.82% (inactive) | 2.46% (inactive)
7 | Cc1ccc(OCC(=O)NCCN2CCCC2)cc1 | 97.5 | 84.5% (inactive) | 97.5% (inactive) | 86% (inactive) | 95.9% (inactive) | 9.56% (inactive) | 86.4 | 95.9 | -6.8% (inactive) | 2.3% (inactive)
8 | COc1cc2nc(C3CCC3)n(NC(=O)C3CCCC(OC)C3)c(=O)c2cc1OC (stereo not given) | 100 | 110% (inactive) | 100% (inactive) | 117% (inactive) | 92.2% (inactive) | -5.31% (inactive) | 97.5 | 92.2 | -9.86% (inactive) | -0.67% (inactive)
9 | COc1ccc(C)cc1NC(=O)CN(Cc1nnc(-c2ccc(Cl)cc2)o1)C1CCCC1 | 89 | 89.5% (inactive) | 89% (inactive) | 84.5% (inactive) | 4.7% (active) | -33.9% (inactive) | 38.6 | 4.7 | -4.73% (inactive) | -2.95% (inactive)
10 | CCC1C(=O)n2nc(-c3ccccc3)cc2N=C1C (stereo not given) | 106 | 66.5% (inactive) | 106% (inactive) | 86.9% (inactive) | 99% (inactive) | 8.73% (inactive) | 90.2 | 99 | -0.39% (inactive) | -3.17% (inactive)
11 | Cc1nc2c(-c3ccccc3)c(C)nn2c(C)c1CCC(=O)O | 97.5 | 100% (inactive) | 97.5% (inactive) | 85.5% (inactive) | 86.2% (inactive) | -0.87% (inactive) | 87 | 86.2 | -4% (inactive) | 5.57% (inactive)
12 | CC1CN(C(=O)c2cc3cc(Cl)cc(Cl)c3oc2=O)CC(C)O1 (stereo not given) | 83.5 | 102% (inactive) | 83.5% (inactive) | 96.8% (inactive) | 92.4% (inactive) | 4.73% (inactive) | 87.7 | 92.4 | -3.47% (inactive) | 23.8% (inactive)
13 | c1ccc(-n2cnc3cc(NCc4ccccn4)ccc32)cc1 | 109 | 90.5% (inactive) | 109% (inactive) | 102% (inactive) | 86.4% (inactive) | 2.47% (inactive) | 84 | 86.4 | -5.27% (inactive) | 2.7% (inactive)
14 | Fc1ccc(C(c2nnnn2Cc2ccco2)N2CCN(C3CCCCC3)CC2)cc1 (stereo not given) | 67 | 86.5% (inactive) | 67% (inactive) | 92.5% (inactive) | 94.1% (inactive) | 5.67% (inactive) | 88.5 | 94.1 | 2% (inactive) | 21.9% (inactive)
15 | O=C(COC(=O)c1ccccc1Oc1ccccc1)NC1CCS(=O)(=O)C1 (stereo not given) | 107 | 104% (inactive) | 107% (inactive) | 98.8% (inactive) | 90% (inactive) | -8.6% (inactive) | 98.6 | 90 | 0.54% (inactive) | -5.57% (inactive)
16 | Cc1cc(C(=O)COC(=O)C2COc3ccccc3O2)c(C)n1CC1CCCO1 (stereo not given) | 82 | 100% (inactive) | 82% (inactive) | 99.4% (inactive) | 94% (inactive) | 0.315% (inactive) | 93.6 | 94 | -0.38% (inactive) | -4.5% (inactive)

Row | SMILES | viability [1] [%] | Her2 level [2] | viability [3] | viability [4] | viability [5] | differential viability (reversal) ([6]; H69AR cells + 2 uM doxorubicin) | viability [6, 9] [%] | viability [6, 10] [%] | inhibition [7] | inhibition [8]
17 | Cc1ccc(CCNC(=O)CC2Oc3ccc(C)cc3NC2=O)cc1 (stereo not given) | 90 | 93.5% (inactive) | 90% (inactive) | 74.5% (inactive) | 96% (inactive) | 3.38% (inactive) | 92.6 | 96 | 5.47% (inactive) | -2.46% (inactive)
18 | COc1ccc(C(CNC(=O)c2cc(C)oc2C)N2CCOCC2)cc1 (stereo not given) | 126 | 96.5% (inactive) | 126% (inactive) | 91.6% (inactive) | 101% (inactive) | -9.67% (inactive) | 110 | 101 | -3.64% (inactive) | -0.32% (inactive)
19 | COCCn1c(C23CC4CC(CC(C4)C2)C3)n[nH]c1=S | 90 | 94.5% (inactive) | 90% (inactive) | 79.5% (inactive) | 77.2% (inactive) | 1.57% (inactive) | 75.6 | 77.2 | -2.34% (inactive) | 1.33% (inactive)
20 | CC1(C)C(=O)Nc2ccccc2N1C(=O)COC(=O)Cn1cnc2ccccc2c1=O | 110 | 112% (inactive) | 110% (inactive) | 110% (inactive) | 96.3% (inactive) | 1.74% (inactive) | 94.5 | 96.3 | -3.55% (inactive) | -5.5% (inactive)
21 | O=C1c2ccccc2C(=O)N1C/C=C/c1ccccc1 | 81 | 75% (inactive) | 81% (inactive) | 78.2% (inactive) | 96.7% (inactive) | 7.29% (inactive) | 89.5 | 96.7 | -3.47% (inactive) | -1.29% (inactive)
22 | CC(=O)c1cn(CC(=O)NCc2ccc3c(c2)OCO3)c2ccccc12 | 102 | 93% (inactive) | 102% (inactive) | 98.4% (inactive) | 99% (inactive) | 6.8% (inactive) | 92.2 | 99 | -9.32% (inactive) | 3.65% (inactive)
23 | COc1cc(-c2noc(-c3cccc(Cl)c3)n2)cc(OC)c1OC | 92.5 | 86% (inactive) | 92.5% (inactive) | 68% (inactive) | 80.5% (inactive) | -10.1% (inactive) | 90.6 | 80.5 | -5.73% (inactive) | 0.97% (inactive)
24 | COc1cc(NC(=O)C(C)Oc2ccccc2)c(C(=O)O)cc1OC (stereo not given) | 116 | 90% (inactive) | 116% (inactive) | 96.4% (inactive) | 92.8% (inactive) | 11.7% (inactive) | 81.1 | 92.8 | -7.07% (inactive) | 2.13% (inactive)
25 | CC(C)CC(=O)Nc1ccccc1-c1nnn(CC(=O)N2CCOCC2)n1 | 102 | 92% (inactive) | 102% (inactive) | 87.8% (inactive) | 86.8% (inactive) | -1.72% (inactive) | 88.5 | 86.8 | -5.87% (inactive) | -1.77% (inactive)
26 | CN1CCN(CCCNC(=O)C2CC(=O)N(C3CCCCC3)C2)CC1 (stereo not given) | 106 | 90% (inactive) | 106% (inactive) | 88.8% (inactive) | 91.4% (inactive) | -3.83% (inactive) | 95.2 | 91.4 | -4.47% (inactive) | 3.06% (inactive)
27 | CCOC(=O)CSC1=C(C#N)C(=O)NC(c2ccc(OC)c(OC)c2)S1 (stereo not given) | 104 | 99% (inactive) | 104% (inactive) | 74.6% (inactive) | 97.2% (inactive) | -1.72% (inactive) | 99 | 97.2 | -4.79% (inactive) | 0.16% (inactive)
28 | CCOC(=O)c1ccc(S(=O)(=O)Nc2cc(C(C)(C)C)no2)cc1 | 92 | 97% (inactive) | 92% (inactive) | 112% (inactive) | 101% (inactive) | -2.06% (inactive) | 103 | 101 | -3.25% (inactive) | -3.81% (inactive)
29 | Cc1c(NS(=O)(=O)c2ccc3c(c2)c(=O)n(C)c(=O)n3C)c(=O)n(-c2ccccc2)n1C | 99.5 | 85.5% (inactive) | 99.5% (inactive) | 77.8% (inactive) | 95.7% (inactive) | 6.11% (inactive) | 89.6 | 95.7 | -4.4% (inactive) | 7.7% (inactive)
30 | Cc1ccc2c(c1)-c1cc(C)nn1C(c1ccc3c(c1)OCO3)N2 (stereo not given) | 100 | 100% (inactive) | 100% (inactive) | 54% (inactive) | 87.2% (inactive) | -11.2% (inactive) | 98.4 | 87.2 | -2.76% (inactive) | -3.55% (inactive)
31 | Cc1csc(NC(=O)c2ccco2)n1 | 102 | 83.5% (inactive) | 102% (inactive) | 82.9% (inactive) | 83.3% (inactive) | 1.88% (inactive) | 81.4 | 83.3 | -3.46% (inactive) | -5.5% (inactive)
